From PubChem BioAssay
rRNA inh HTS = reduced GFP signal of wild-type E. coli, primary screen, bacterial rRNA inhibitor project, GFP/RFP fluorescence, OD600, single point; actives 1.6% (n = 350,000); AID 720706, 2013; GFP signal change (wild-type ribosome), % (test concentration not listed); E. coli WT GFP vs humanized-ribosome RFP mutants, 24 h; hits give low values; DMSO median 0, no signal -100;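 active = significant combined selectivity score with lowered wild-type GFP, culture density cut under 30%, mutant RFP and density less affected; inactive = any of these conditions unmet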
E-selectin induc = E-selectin induction in HUVECs, primary screen, imaging, HUVEC, immunofluorescence imaging, single point | P16581 | normalized: neutral wells 0, TNF-alpha wells 100 | activation, % at 7.58 µM | actives 0.37% (n = 260,000);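 active = mean E-selectin-positive cell signal at least 10% of the positive control, reached in at least 60% of replicates, without over 20% cell loss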
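Test system – human umbilical vein endothelial cells (HUVEC), E-selectin induction · Input – 3,000 HUVEC seeded per well · Buffer or medium – EGM-2, gelatin · Compound dosing – single-point compound dose · Detection – immunofluorescence imaging · Measure – percent E-selectin-positive cells · Controls – TNF-alpha high, DMSO low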
ERAP1 HTS inh = human ERAP1 aminopeptidase inhibitors, primary screen, biochemical, single point, plate reader. Endoplasmic reticulum aminopeptidase 1 (Homo sapiens), Q9NZ08. recombinant ERAP1, Leu-AMC fluorescence, 60 min. inhibition, % at 10.7 µM. actives 0.15% (n = 340,000). AID 652197, 2013;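 active = mean replicate inhibition of at least 30%, or all replicates individually reaching that 30% level; inactive = mean below 30% and not every replicate reaching it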;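 note: 0% = neutral control wells and 100% = L-leucinethiol positive control wells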
S100A4 inh HTS = inhibitors of S100A4-myosin IIA peptide binding, primary screen, biochemical, fluorescence polarization, TAMRA-MyoIIA peptide; actives 0.14% (n = 360,000); Protein S100-A4 (Homo sapiens), P26447; inhibition, % at 10.7 µM;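 active = mean inhibition of at least 70% across replicates, with every replicate also reaching that level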
Target sequence (P26447 whole entry, looked up): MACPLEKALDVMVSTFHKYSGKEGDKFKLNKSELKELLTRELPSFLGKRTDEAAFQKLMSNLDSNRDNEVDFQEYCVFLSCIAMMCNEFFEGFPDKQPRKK
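Test system: S100A4 monomer protein; Medium: HEPES pH 7.2 with CaCl2, KCl, NaCl, DTT, Triton; Probe or stimulus: TAMRA-labelled myosin IIA heavy-chain peptide probe, 5 nM; Doses: one dose per compound; Times: polarization read 5 min after assay mix addition, stable 5–60 min; Benchmarks: neutral control DMSO, positive control TFP.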
AF4-AF9 inh = inhibitors of AF4 peptide binding to AF9, primary screen, biochemical, AlphaScreen, biotin-AF4 peptide, FLAG-AF9, single point; Protein AF-9 (Homo sapiens), P42568; inhibition, % at 10 µM; actives 0.47% (n = 350,000); AID 651704, 2012;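 active = every replicate reaching a set inhibition limit, whatever the replicate mean, cut at about 25% in these data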;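 note: 0% = plate neutral control median and 100% = total signal loss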
Target sequence (P42568 whole entry, looked up): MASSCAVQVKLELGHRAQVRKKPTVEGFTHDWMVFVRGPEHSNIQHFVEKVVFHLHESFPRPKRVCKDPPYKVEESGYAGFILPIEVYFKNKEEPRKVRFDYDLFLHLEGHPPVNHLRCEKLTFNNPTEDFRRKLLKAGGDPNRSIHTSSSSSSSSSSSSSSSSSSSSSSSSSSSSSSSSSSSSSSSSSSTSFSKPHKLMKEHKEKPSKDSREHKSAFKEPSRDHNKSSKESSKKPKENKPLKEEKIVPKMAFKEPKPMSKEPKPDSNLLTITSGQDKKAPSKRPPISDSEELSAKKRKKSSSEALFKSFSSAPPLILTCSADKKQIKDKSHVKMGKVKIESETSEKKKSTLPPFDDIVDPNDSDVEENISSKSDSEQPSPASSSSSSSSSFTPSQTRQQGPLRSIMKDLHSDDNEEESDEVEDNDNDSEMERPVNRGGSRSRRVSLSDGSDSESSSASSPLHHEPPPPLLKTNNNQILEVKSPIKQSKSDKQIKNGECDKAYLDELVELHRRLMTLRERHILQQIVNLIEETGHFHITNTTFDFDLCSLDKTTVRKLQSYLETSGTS
SIRT5 block = SIRT5 desuccinylase inhibitors, primary screen, biochemical, fluorescence imaging, single point, set 5; Purified SirT5, succinyl-peptide AMC, trypsin-coupled fluorescence; inhibition, % at 15 µM; actives 1.1% (n = 330,000); in the data active = inhibition above about 15%
An asterisk follows results filed as active; x = not tested or not shown. Rows were chosen to be rich in hits. Some 3.4% of all compounds tested hit in one or more screens of this group.

SMILES | rRNA inh HTS | E-selectin induc | ERAP1 HTS inh | S100A4 inh HTS | AF4-AF9 inh | SIRT5 block
O=[N+]([O-])c1ccc(N2CCN(S(=O)(=O)c3ccccc3)CC2)cc1NCC1CCCO1 (centres undefined) | x | 2 | x | x | x | x
O=[N+]([O-])c1ccccc1C=NNC(=S)NN=Cc1ccccc1[N+](=O)[O-] | -20* | 0 | 1 | 3 | 2 | x
Cc1ccccc1CN1CCN(Cc2ccc3cccc(F)c3n2)CC1CCO (centres undefined) | -1 | x | 0 | -3 | 2 | 36*
COc1ccc(/C=N/NC(=O)c2ccncc2)cc1Cn1nc([N+](=O)[O-])c(Br)c1C | -10 | x | -1 | 0 | 4 | 20*
Cc1csc(N2CCCC2=O)n1 | 11 | x | 1 | 1 | 1 | 21*
C[C@@H](O)C#Cc1ccc([C@@H]2[C@H](CO)N3CCCCN(CC4CC4)C[C@@H]23)cc1 | 8 | 0 | -1 | 3 | 11 | 4
Cc1nn2c(N3CCN(C)CC3)cc(C(C)(C)C)nc2c1-c1ccccc1 | -45 | x | x | -6 | 8 | 15*
Cc1nn(CC(=O)N(C)C)c(=O)c2ccccc12 | 23 | x | 1 | -1 | x | 19*
O=C(N/N=C/c1c(O)ccc2ccccc12)C(=O)N1CCCC1 | -3 | 0 | -1 | -6 | -2 | -1
CO[C@@H]1CN(C)C(=O)c2cc(NS(C)(=O)=O)ccc2OC[C@@H](C)N(C)C[C@@H]1C | 5 | 0 | -2 | -11 | -3 | -1
COc1ccc2c3c(n(C)c2c1)[C@H](CO)N(C(=O)C1CCOCC1)CC31CCN(Cc2cccc(F)c2)CC1 | -5 | 0 | 0 | 2 | -2 | 0
C[C@@H]1CCCCO[C@@H](CN(C)CC2CC2)[C@H](C)CN([C@@H](C)CO)C(=O)c2cc(NC(=O)Nc3cccc4ccccc34)ccc2O1 | 0 | 0 | x | x | x | x
Cc1ccc(S(=O)(=O)N(C)C[C@@H]2Oc3ccc(NC(=O)C4CC4)cc3CC(=O)N([C@@H](C)CO)C[C@H]2C)cc1 | -1 | 0 | -1 | 10 | -1 | 2
COc1cccc(S(=O)(=O)N(C)C[C@@H]2Oc3ncc(C#CC(C)C)cc3C(=O)N([C@H](C)CO)C[C@H]2C)c1 | -6 | 0 | -1 | 8 | 3 | -3
C[C@@H]1CN([C@H](C)CO)S(=O)(=O)c2ccc(C#CC3CCCC3)cc2O[C@H]1CN(C)C(=O)Nc1cc(F)ccc1F | 2 | 0 | 1 | -2 | 5 | 15*
C[C@@H]1CN([C@H](C)CO)C(=O)c2cccc(NC(=O)Nc3ccc(F)cc3)c2O[C@@H]1CN(C)S(=O)(=O)c1cn(C)cn1 | -3 | 80* | x | x | x | x
O=S(=O)(c1cccc(-c2n[nH]c(=S)n2-c2cccc(C(F)(F)F)c2)c1)N1CCOCC1 | 0 | 1 | 5 | -3 | -12 | -3
CNC[C@H]1Oc2ccc(N)cc2C(=O)N(C)C[C@H]1C | 2 | x | x | x | x | x
Cc1c(C(=O)N2CCN(c3ccccc3)CC2)oc2c1C(=O)CC(C)(C)C2 | -23* | x | 5 | 0 | 3 | -11
CN(C)C(=O)[C@H]1[C@H](CO)[C@H]2Cn3c(ccc(/C=C/c4ccccc4)c3=O)[C@H]2N1CC1CC1 | -1 | -2 | 2 | -6 | -4 | -17
C[C@H]1CN([C@@H](C)CO)C(=O)c2cc(NS(=O)(=O)c3ccccc3)ccc2O[C@H]1CN(C)C(=O)Nc1cccc2ccccc12 | 1 | 0 | -1 | -11 | 6 | 4
C[C@H](NC(=O)C[C@@H]1C[C@@H]2c3cc(NC(=O)c4cccnc4)ccc3O[C@@H]2[C@H](CO)O1)c1ccccc1 | 2 | 0 | 2 | -6 | -1 | -2
CC/C(C)=N/NS(=O)(=O)c1ccc(C)c([N+](=O)[O-])c1 | 6 | 1 | 1 | 5 | -1 | 0
CN(CC(=O)Nc1cccc(Cl)c1)S(=O)(=O)c1ccc2[nH]c(=O)oc2c1 | -25* | x | -4 | 5 | -6 | 1
CCCNC(=O)c1c(O)c2cccc3c2n(c1=O)CCC3 | 11 | 1 | 1 | -1 | -32 | -1
SMILES | rRNA inh HTS | E-selectin induc | ERAP1 HTS inh | S100A4 inh HTS | AF4-AF9 inh | SIRT5 block
CC1(C)CC(N2CCCCC2)=CC(=[N+]2CCCCC2)C1 | -37* | -2 | 4 | 1 | -1 | 6
COc1ccc(CN(C(=O)Cn2nnc(-c3ccc(C)o3)n2)C(C(=O)NCC2CCCO2)c2ccco2)cc1 (centres undefined) | 21 | 0 | 2 | -1 | -4 | 112*
Clc1ccc(-c2nc3ccc(Br)cn3c2Cc2ccsc2)cc1 | -23* | -2 | 1 | 23 | -1 | -1
CS/C(=N\S(=O)(=O)c1cccs1)Nc1cccc(Cl)c1C | -44* | 0 | -1 | 0 | -1 | -1
C[C@H]1CN([C@@H](C)CO)C(=O)c2c(c3ccccc3n2C)-c2ccccc2CO[C@@H]1CN(C)C(=O)CCN(C)C | 2 | 0 | 0 | 9 | -3 | 0
CC1CCN(S(=O)(=O)c2cnc(Cl)c(Br)c2)CC1 | 11 | x | -2 | 0 | 27* | 0
CC(c1cccs1)N(Cc1ccco1)C(=S)Nc1ccccc1Cl (centres undefined) | -20* | 0 | x | 2 | -4 | -2
C[C@@H]1CN([C@H](C)CO)S(=O)(=O)c2ccc(C#CC3(O)CCCC3)cc2O[C@H]1CN(C)C(=O)c1cccnc1 | 1 | x | 3 | 13 | -2 | 27*
CC(C)CC#Cc1ccc([C@@H]2[C@@H](CO)N3C(=O)CN(C(=O)CN4CCOCC4)C[C@@H]23)cc1 | 2 | 1 | -2 | -1 | -1 | 17*
COc1cccc(Cn2cnc(-c3ccccc3OC)c2-c2ccco2)c1 | 1 | x | 3 | -3 | 4 | -1
O=C(CSc1ccc(-c2ccccc2)nn1)N1CCCCC1 | 0 | -3 | -1 | -6 | 1 | -1
COc1ccc(CN(C)C[C@H]2OCCCC[C@H](C)Oc3ccc(NC(=O)c4ccncc4)cc3C(=O)N([C@H](C)CO)C[C@H]2C)cc1 | 3 | 0 | 2 | 4 | -1 | 0
Cc1cccc(-c2n[nH]c(=S)n2C)c1 | 13 | -4 | -1 | 0 | -6 | 0
O=C(C[C@H]1C[C@H]2c3cc(NC(=O)Nc4ccccc4F)ccc3O[C@H]2[C@@H](CO)O1)NCc1ccncc1 | 0 | 0 | -1 | -4 | 1 | 16*
COc1ccc2[nH]c3c(=O)n(CCCCC(=O)NCCN4CCCC4)c(=S)[nH]c3c2c1 | -29* | x | 5 | 2 | 10 | -4
